Jurkat tox 60K: cytotoxicity toward Jurkat cells; Jurkat E6.1 viability, ATP luminescence, 48 h; inhibition, % at 4 µM; actives 1.2% (n = 56,000); AID 463;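 active means inhibition above the mean inhibition of all tested compounds plus 3 SD, cut at about 28% in these data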
HTR1A agonist: 5-HT1a (human) receptor agonism; CHO 5-HT1a Ga15 NFAT-bla reporter, FRET ratio; 0% basal, 100% maximal reference agonist; P08908; activation, % at 10 µM; actives 0.56% (n = 65,000);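 active means activation above the screen-wide mean activation plus 3 SD, cut at about 19% in these data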;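 further: 0% = DMSO wells and 100% = 5-CT at EC100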
HTR1E agonist: 5-HT1E (human) receptor agonism; actives 0.69% (n = 65,000); CHO 5-HT1E Ga15 NFAT-bla reporter, FRET; 0% DMSO wells, 100% control agonist wells; activation, % at 6 µM; AID 574;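 active means activation above a set limit, the screen-wide mean activation plus 3 SD, cut at about 8.5% in these data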;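 further: 100% = positive control agonist at 1 µM giving full maximal response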
Target sequence (P28566 whole entry, looked up): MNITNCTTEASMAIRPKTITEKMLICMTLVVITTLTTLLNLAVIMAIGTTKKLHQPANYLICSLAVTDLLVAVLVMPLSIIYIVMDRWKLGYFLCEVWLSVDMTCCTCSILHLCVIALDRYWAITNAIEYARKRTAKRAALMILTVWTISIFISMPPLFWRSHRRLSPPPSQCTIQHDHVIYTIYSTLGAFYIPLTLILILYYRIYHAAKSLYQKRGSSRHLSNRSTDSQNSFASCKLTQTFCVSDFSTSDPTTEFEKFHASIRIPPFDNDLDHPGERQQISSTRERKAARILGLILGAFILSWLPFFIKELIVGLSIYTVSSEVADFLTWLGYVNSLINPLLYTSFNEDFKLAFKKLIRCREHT
HEK293 NFkB inh: lowers PMA/ionomycin-induced NF-kB signal in HEK293 cells | AID 465 | actives 0.21% (n = 62,000) | inhibition, % at 3 µM | HEK-293 NF-kB luciferase reporter, luminescence;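 active means inhibition above the mean of all tested compounds plus 3 SD, cut at about 40% in these data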;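 further: 0% = stimulated DMSO wells and 100% = 10 µM reference inhibitor 5653914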
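System: NF-kB luciferase reporter HEK-293 cells | Replication: Single test | Control set: DMSO vs reference inhibitor | Evaluation: % inhibition | Schedule: 1 h pretreatment, 16 h stimulation, 37 °C | Probe or stimulus: PMA with ionomycin | Compound dosing: One dose, 3 µM | Detection: Luciferase luminescence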
HTR1E antagonist: antagonists of human 5-HT1E serotonin receptor. P28566. CHO 5-HT1E Ga15 NFAT-bla reporter, FRET, antagonist. inhibition, % at 6 µM. actives 0.99% (n = 65,000);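 active means inhibition above a set limit, the mean inhibition across every tested compound plus 3 SD, cut at about 29% in these data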;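 further: signal is the 460 over 535 nm emission ratio of beta-lactamase substrate; 0% = agonist plus DMSO wells and 100% = wells without agonist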
5-HT1A blocker: blocks the human serotonin 5-HT1a receptor. P08908. actives 0.68% (n = 62,000). CHO 5-HT1a Ga15 NFAT-bla reporter, antagonist mode. inhibition, % at 10 µM. AID 612;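 active means inhibition above the mean of all tested compounds plus 3 SD, cut at about 43% in these data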;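 further: receptor stimulated by 5-CT agonist at 100 nM near EC80; beta-lactamase reporter measured by ratiometric fluorescence of a cleavable substrate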
Active calls of the source: *; nt = not tested or not shown. In the library only some 3.3% were active in any assay of this set; here they are far more common.

SMILES	Jurkat tox 60K	HTR1A agonist	HTR1E agonist	HEK293 NFkB inh	HTR1E antagonist	5-HT1A blocker
CC(C)N1CC=C(c2c[nH]c3ccccc23)CC1	3	23*	46*	16	-1	14
OC(c1ccc(F)cc1)C(c1ccccc1)N1CCOCC1 (stereo not given)	nt	-2	0	nt	-3	nt
CCCCn1c(N)c(C(=O)NCCN2CCOCC2)c2nc3ccccc3nc21	-1	7	2	10	12	5
C=CCn1c(O)c(C(C)=NCc2cc(OC)cc(OC)c2)c(=O)[nH]c1=O	37*	0	0	21	12	-17
CCOc1cccc(C2NCc3ccccc3-n3cccc32)c1O (stereo not given)	-2	0	15*	17	-4	1
c1ccc2c3c([nH]c2c1)CNCC3	nt	0	0	nt	-10	nt
CCC(C)NC(=O)c1c(N)n(Cc2ccc3c(c2)OCO3)c2nc3ccccc3nc12 (stereo not given)	-4	122*	30*	6	-39	-172
Cn1c(O)c(C=NCCCNC2CCCCC2)c(=O)n(C)c1=O	nt	-2	0	nt	5	nt
O=c1[nH]c(=O)n(-c2ccc(F)cc2)c(O)c1C=Nc1ccccc1N1CCCC1	3	-1	-1	14	-11	-3
NCCc1c[nH]c2ccc(F)cc12	3	43*	82*	6	-6	3
CC(C)CCNC(=O)c1c(N)n(CC2CCCO2)c2nc3ccccc3nc12 (stereo not given)	nt	35*	9.7*	6	-2	-18
Cn1c(O)c(C=NCCN2CCN(C(=O)c3ccccc3)CC2)c(=O)n(C)c1=O	6	-3	1	20	-4	-11
CCN1CCN(Cc2ccc(C)cc2C)CC1	6	-1	4	17	-3	-7
Cc1cc(OC(=O)c2ccco2)c2c3c(c(=O)oc2c1)CCC3	1	-1	0	23	32*	-6
CCCCCCn1c(O)c(C=NC2CCN(Cc3ccccc3)CC2)c(=O)[nH]c1=O	nt	4	0	nt	7	nt
C1=C(c2c[nH]c3ccccc23)CCNC1	-7	5	92*	3	-13	16
O=c1c2ccccc2nc(-c2ccco2)n1-c1nccs1	2	-1	1	8	-7	-11
CCCCCCn1c(=O)c(C(=O)Nc2c(C)n(C)n(-c3ccccc3)c2=O)c(O)c2ccccc21	-2	84*	0	6	-4	-20
CCCCOCCCn1c(N)c(C(=O)OC(C)COC)c2nc3ccccc3nc21 (stereo not given)	nt	5	10*	nt	14	nt
CCOc1cc(C2NCc3ccccc3-n3cccc32)ccc1O (stereo not given)	-4	0	0	12	-10	20
C=CCn1c(O)c(C(=O)CCCCCC)c(=O)[nH]c1=O	-11	-3	-1	16	-3	0
Cn1nc(-c2ccc(OCC(=O)N3CCN(Cc4ccccc4)CC3)cc2)c2ccccc2c1=O	58*	-1	1	30	-2	-2
CC1(C)CC(n2[nH]c(=O)c3c2NC(=O)CSC3c2ccccc2)CCO1 (stereo not given)	nt	1	1	nt	-6	nt
Cc1ccc(CN2CCN(C)CC2)c(C)c1	-1	-3	9.8*	1	-1	-16
Cn1cccc1CN1CCN(C(=O)COc2ccccc2)CC1	-4	-1	0	8	-5	-1
SMILES	Jurkat tox 60K	HTR1A agonist	HTR1E agonist	HEK293 NFkB inh	HTR1E antagonist	5-HT1A blocker
CC(=NCC1CCCO1)c1c(O)n(C)c(=O)n(C)c1=O (stereo not given)	1	-1	1	8	-1	-5
Cc1cc(N)n(C2CCN(C)CC2)n1	-1	-2	0	11	-6	-4
CCC(=O)Nc1cc(C(=O)N2CCC3(CC2)OCCO3)ccc1S(=O)(=O)c1ccc(C)cc1	-5	-1	0	18	2	-10
CCCCCn1c(=O)c(C(=O)Nc2ccncc2)c(O)c2ccccc21	2	0	-1	-12	2	-12
CCC(C)NC(=O)c1c(N)n(CC2CCCO2)c2nc3ccccc3nc12 (stereo not given)	1	26*	8	-2	0	-7
CN(C)CCOC(=O)c1cn(Cc2ccccc2)c2ccccc12	nt	2	59*	nt	16	nt
CCCNc1oc(-c2cccc3ccccc23)nc1C#N	2	58*	6	-4	8	-13

Screening results: PubChem BioAssay, The Scripps Research Institute Molecular Screening Center
